From ChEMBL document CHEMBL4813982, “Novel pyrazolo[4,3-d]pyrimidine microtubule targeting agents (MTAs): Synthesis, structure-activity relationship, in vitro and in vivo evaluation as antitumor agents” (Bioorg Med Chem Lett, 2021)

Tests used:
Tubulin (Homo sapiens) [1] = target: T1, Tubulin (Homo sapiens) (UniProt P68371+Q9H4B7+P0DPH7+P68366+Q13509+Q71U36+P04350+Q3ZCM7+P07437+P68363+Q9BQE3+Q6PEY2+Q13885+Q9BVA1+Q9BUF5); experiment: Inhibition of [3H]colchicine binding to tubulin (unknown origin) at 5 uM relative to control; format: protein-complex assay
Tubulin = experiment: Inhibition of tubulin assembly (unknown origin); format: protein-complex assay, Homo sapiens
OVCAR-8 = experiment: Antiproliferative activity against human OVCAR-8 cells; format: functional, cell-based
NCI/ADR-RES = experiment: Antiproliferative activity against human NCI/ADR-RES cells overexpressing Pgp; format: functional, cell-based
Tubulin (Homo sapiens) [2] = target: T1, Tubulin (Homo sapiens); experiment: Inhibition of [3H]colchicine binding to tubulin (unknown origin) at 0.5 uM relative to control; format: protein-complex assay
MCF7 [3] = experiment: Antiproliferative activity against human MCF7 cells; format: functional, cell-based
MCF7 [4] = experiment: Antiproliferative activity against human MCF7 cells expressing TUBB3; format: functional, cell-based
[5] = Resistance ratio of EC50 for antiproliferative activity against human MCF7 cells expressing TUBB3 to EC50 for antiproliferative activity against human MCF7 cells; format: functional
Outline: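 Resistance ratio: EC50 in MCF-7 cells overexpressing βIII-tubulin divided by EC50 in parental wild-type MCF-7 cells.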

MCF7 [6] = experiment: Potency index, ratio of EC50 of paclitaxel to EC50 of compound for antiproliferative activity against human MCF7 cells; format: functional
MCF7 [7] = experiment: Potency index, ratio of EC50 of paclitaxel to EC50 of compound for antiproliferative activity against human MCF7 cells expressing TUBB3; format: functional
[8] = Resistance ratio of IC50 for antiproliferative activity against human NCI/ADR-RES cells expressing Pgp to IC50 for antiproliferative activity against human OVCAR-8 cells; format: functional
Outline: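 Resistance ratio: IC50 in Pgp-overexpressing NCI/ADR-RES cells divided by IC50 in parental OVCAR-8 cells.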

| Structure (SMILES) | inhibition (Tubulin (Homo sapiens) [1]) | IC50 (Tubulin) | IC50 (OVCAR-8) | IC50 (NCI/ADR-RES) | inhibition (Tubulin (Homo sapiens) [2]) | EC50 (MCF7 [3]) | EC50 (MCF7 [4]) | Ratio EC50 [5] | Ratio EC50 (MCF7 [6]) | Ratio EC50 (MCF7 [7]) | Ratio IC50 [8] |
| --- | --- | --- | --- | --- | --- | --- | --- | --- | --- | --- | --- |
| COc1ccc(Nc2nc(Cl)nc3cnn(C)c23)cc1 | 7.1% | > 20000 nM | > 5000 nM | > 5000 nM | – | – | – | – | – | – | – |
| CCOc1ccc(N(C)c2nc(Cl)nc3cnn(C)c23)cc1 | 99% | 420 nM | 2 nM | 4 nM | 88% | 7.7 nM | 9.7 nM | 1.3 | 25 | 220 | 2 |
| COc1ccc(N(C)c2nc(C)nc3cc[nH]c23)cc1 | 60% | 10000 nM | – | – | – | – | – | – | – | – | – |
| COc1ccc2c(c1)CCCN2c1nc(C)nc2c(Cc3ccccc3)c[nH]c12 | 43% | – | – | – | – | – | – | – | – | – | – |
